≈ marks a conversion by molar mass, not a printed value.

Data set [1] relates to Staphylococcus aureus. Nature of the data set: Antimicrobial activity against vancomycin-resistant-, methicillin-resistant Staphylococcus aureus 510 assessed as time required to induce post antibiotic sub-MIC effect at 0.4 times MIC […] by plate counting method. The data set is classed as functional. Summed up: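 After 1 h preexposure to 10× MIC at 35°C and 1:1,000 dilution, cultures were split, and drug was re-added to final 0.2, 0.3 or 0.4× MIC, with a drug-free tube. Viable counts were taken every 2 h until McFarland 1 turbidity. Duration was derived from log10 CFU/ml versus time curves. Two experiments were run, each with a new inoculum.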

In data set [2] the test system is Streptococcus agalactiae. The experiment in a line: Antimicrobial activity against Streptococcus agalactiae HMC 5 assessed as time required to induce post antibiotic sub-MIC effect at 0.4 times MIC […] by plate counting method. Format: functional. Summed up: (§1)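 Mueller-Hinton broth cultures of about 5 × 10^6 CFU/ml were pre-exposed to telavancin at 10× MIC for 1 h at 35°C, then diluted 1:1,000. Telavancin was re-added to final 0.2, 0.3 or 0.4× MIC, alongside a drug-free tube. Viable counts were taken before exposure, after dilution, then every 2 h until McFarland no. 1 turbidity. Duration comes from log10 CFU/ml-versus-time plots; two separate experiments with fresh inocula.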

Data set [3] concerns Enterococcus faecium. Nature of the data set: Antimicrobial activity against Enterococcus faecium HMC 588 assessed as time required to induce post antibiotic sub-MIC effect at 0.4 times MIC […] by plate counting method. The data set is classed as functional. An outline of the steps: as §1
Data set [4] is described as follows: Protein binding healthy human serum. Format: ADME, cell-free. The settings on record: read-out: PB.
For data set [5], the system named is Staphylococcus aureus. The experiment in a line: Antimicrobial activity against vancomycin-intermediate-, methicillin-resistant Staphylococcus aureus 770 by microdilution method. The data set is classed as functional.
Data set [6] relates to Enterococcus faecalis. Nature of the data set: Antimicrobial activity against Enterococcus faecalis ATCC 29212 by microdilution method. The data set is classed as functional. On the technique in general: Dilution methods test growth across graded concentrations, often in twofold steps.
Data set [7] has as its system Staphylococcus aureus. The experiment in a line: Antimicrobial activity against vancomycin-intermediate-, methicillin-resistant Staphylococcus aureus 770 assessed as post-antibiotic effect at 10 times MIC pre-exposed to Telavancin for 1 hr by plate counting method. The data set is classed as functional. An outline of the steps:
(§2)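 Viable plate count method in Mueller-Hinton broth. Direct colony suspension inoculum of about 5 × 10^6 CFU/ml was exposed to 10× MIC for 1 h at 35°C in a shaking water bath, then diluted 1:1,000 to remove drug. Counts were taken before exposure, at 0 h, then every 2 h until McFarland no. 1 turbidity. PAE = T − C, the time to a 1 log10 rise versus an unexposed growth control.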

The test system of data set [8] is Staphylococcus aureus. Nature of the data set: Antimicrobial activity against vancomycin-intermediate-, methicillin-resistant Staphylococcus aureus 1984 assessed as post-antibiotic effect at 10 times MIC pre-exposed to Telavancin for 1 hr by plate counting method. Format: functional. Summed up:
as §2

In data set [9] the test system is Streptococcus pyogenes. The experiment in a line: Antimicrobial activity against Streptococcus pyogenes HMC 414 assessed as post-antibiotic effect at 10 times MIC pre-exposed to Telavancin for 1 hr by plate counting method. The data set is classed as functional. An outline of the steps: (§3)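 Organisms were suspended in Mueller-Hinton broth from overnight blood agar colonies at about 5 × 10^6 CFU/ml. Cultures were exposed to telavancin at 10× MIC for 1 h at 35°C in a shaking water bath, then diluted 1:1,000 to remove the drug, with an untreated growth control. Viable counts were taken before exposure, at 0 h, then every 2 h until McFarland no. 1 turbidity. PAE = T − C, the time to a 1 log10 rise. Two experiments.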

For data set [10], the system named is Enterococcus faecalis. The experiment in a line: Antimicrobial activity against Enterococcus faecalis ATCC 29212 assessed as post-antibiotic effect at 10 times MIC pre-exposed to Telavancin for 1 hr by plate counting method. The data set is classed as functional. An outline of the steps:
as §3

For data set [11], the system named is Enterococcus faecalis. Nature of the data set: Antimicrobial activity against Enterococcus faecalis HMC 571 assessed as post-antibiotic effect at 10 times MIC pre-exposed to Telavancin for 1 hr by plate counting method. Format: functional. An outline of the steps: as §3
Data set [12] concerns Staphylococcus aureus. The experiment in a line: Antimicrobial activity against vancomycin-intermediate-, methicillin-resistant Staphylococcus aureus 555 assessed as time required to induce sub-MIC effect at 0.2 times MIC […] by plate counting method. The data set is classed as functional. An outline of the steps:
(§4)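 SME, viable plate count method: no prior drug exposure. About 5 × 10^6 CFU/ml in Mueller-Hinton broth at 35°C received 0.2, 0.3 or 0.4× MIC, alongside a drug-free tube. Counts were taken at the start, then every 2 h until McFarland no. 1 turbidity, as log10 CFU/ml against time. Two separate experiments, each with a new inoculum.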

The subject of data set [13] is Streptococcus pyogenes. Nature of the data set: Antimicrobial activity against Streptococcus pyogenes HMC 414 assessed as time required to induce sub-MIC effect at 0.2 times MIC exposed for 2 hrs by plate counting method. The data set is classed as functional. An outline of the steps:
(§5)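 Unexposed Mueller-Hinton broth cultures (about 5 × 10^6 CFU/ml, 35°C) were handled as in the PA-SME set but without the 10× MIC pre-exposure. They were diluted 1:1,000, then given telavancin at final 0.2, 0.3 or 0.4× MIC, with a drug-free control. Viable counts were taken every 2 h until McFarland no. 1 turbidity. Effect duration comes from log10 CFU/ml-time plots; two separate experiments with new inocula.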

Data set [14] deals with Enterococcus faecium. The experiment in a line: Antimicrobial activity against Enterococcus faecium HMC 588 assessed as time required to induce sub-MIC effect at 0.2 times MIC exposed for 2 hrs by plate counting method. Format: functional. Summed up:
as §5

Data set [15] relates to Staphylococcus aureus. The experiment in a line: Antimicrobial activity against vancomycin-susceptible-, methicillin-resistant Staphylococcus aureus 1307 assessed as time required to induce sub-MIC effect at 0.3 times MIC exposed for 2 hrs by plate counting method. The data set is classed as functional. Summed up: (§6)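 Sub-MIC effect: cultures not preexposed to drug were diluted and handled as in the PA-SME procedure in Mueller-Hinton broth with final 0.2, 0.3 or 0.4× MIC, plus a drug-free control. Viable plate counts were taken every 2 h until McFarland 1 turbidity. Duration was derived from growth curves. Two experiments were run, each with a new inoculum.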

Data set [16] relates to Staphylococcus aureus. Nature of the data set: Antimicrobial activity against vancomycin-susceptible-, methicillin-resistant Staphylococcus aureus 1306 assessed as time required to induce sub-MIC effect at 0.3 times MIC exposed for 2 hrs by plate counting method. The data set is classed as functional. An outline of the steps: as §6
Data set [17] has as its system Staphylococcus aureus. The experiment in a line: Antimicrobial activity against vancomycin-intermediate-, methicillin-resistant Staphylococcus aureus 770 assessed as time required to induce sub-MIC effect at 0.3 times MIC exposed for 2 hrs by plate counting method. The data set is classed as functional. An outline of the steps: as §4
Data set [18] relates to Staphylococcus aureus. Nature of the data set: Antimicrobial activity against vancomycin-intermediate-, methicillin-resistant Staphylococcus aureus 1984 assessed as time required to induce sub-MIC effect at 0.3 times MIC exposed for 2 hrs by plate counting method. The data set is classed as functional. Summed up: as §4
For data set [19], the system named is Staphylococcus aureus. Nature of the data set: Antimicrobial activity against vancomycin-resistant-, methicillin-resistant Staphylococcus aureus 510 assessed as time required to induce sub-MIC effect at 0.3 times MIC exposed for 2 hrs by plate counting method. The data set is classed as functional. Summed up: as §6
For data set [20], the system named is Enterococcus faecalis. Nature of the data set: Antimicrobial activity against Enterococcus faecalis HMC 571 assessed as time required to induce sub-MIC effect at 0.3 times MIC exposed for 2 hrs by plate counting method. The data set is classed as functional. An outline of the steps: as §5
For data set [21], the system named is Streptococcus agalactiae. The experiment in a line: Antimicrobial activity against Streptococcus agalactiae HMC 5 assessed as time required to induce post antibiotic sub-MIC effect at 0.3 times MIC […] by plate counting method. Format: functional. An outline of the steps:
as §1

Data set [22] concerns Staphylococcus aureus. The experiment in a line: Antimicrobial activity against vancomycin-susceptible-, methicillin-resistant Staphylococcus aureus ATCC 33591 assessed as time required to induce sub-MIC effect at 0.4 times MIC exposed for 2 hrs by plate counting method. Format: functional. An outline of the steps: as §6
Data set [23] concerns Staphylococcus aureus. The experiment in a line: Antimicrobial activity against vancomycin-intermediate-, methicillin-resistant Staphylococcus aureus 1287 assessed as time required to induce post antibiotic sub-MIC effect at 0.2 times MIC pre-exposed to Telavancin for 1 hr by plate counting method.

The term MIC denotes the least concentration at which growth counts as inhibited. Read a low MIC as a more susceptible organism. As for `CCCCCCCCCCNCCN[C@@]1(C)C[C@H](O[C@H]2[C@H](Oc3c4cc5cc3Oc3ccc(cc3Cl)[C@@H](O)[C@@H](NC(=O)[C@@H](CC(C)C)NC)C(=O)N[C@@H](CC(N)=O)C(=O)N[C@H]5C(=O)N[C@H]3C(=O)N[C@H](C(=O)N[C@H](C(=O)O)c5cc(O)c(CNCP(=O)(O)O)c(O)c5-c5cc3ccc5O)[C@H](O)c3ccc(c(Cl)c3)O4)O[C@H](CO)[C@@H](O)[C@@H]2O)O[C@@H](C)[C@H]1O` [TELAVANCIN], the PAE was 8.1 h in the data set with Staphylococcus aureus [1]; over 10.7 h in the data set on Streptococcus agalactiae [2]; over 10 h with Enterococcus faecium [3]; 1.6 h with Staphylococcus aureus [7]; 0.9 h in the data set with Staphylococcus aureus [8]; 6.1 h with Streptococcus pyogenes [9]. Further, the PAE was 0.3 h with Enterococcus faecalis [10]; 1.5 h in the data set with Enterococcus faecalis [11]; 0.3 h in the data set with Staphylococcus aureus [12]; 0 h in the data set on Streptococcus pyogenes [13]; 1.2 h with Enterococcus faecium [14]; 2.6 h in the data set on Staphylococcus aureus [15]. Besides, the PAE in the data set on Staphylococcus aureus [16] stood at 5.1 h; in the data set on Staphylococcus aureus [17], 0.8 h; in the data set with Staphylococcus aureus [18] it was 2.6 h; in the data set on Staphylococcus aureus [19], 2.3 h; in the data set with Enterococcus faecalis [20], 2.6 h; in the data set with Streptococcus agalactiae [21], 4.7 h. For the same compound, the PAE is 2.3 h in the data set with Staphylococcus aureus [22] and 5.1 h in the data set on Staphylococcus aureus [23]. Further, in data set [4], the fraction unbound is at most 0.1. The minimum inhibitory concentration (MIC) against Staphylococcus aureus [5] and against Enterococcus faecalis [6] was 0.25 µg/mL (≈ 0.142 µM) throughout.

These data come from ChEMBL document CHEMBL1629663, “Postantibiotic effects of telavancin against 16 gram-positive organisms” (Antimicrob Agents Chemother, 2009).
